In ChEMBL document CHEMBL3745626, “Synthesis of β-boswellic acid derivatives as cytotoxic and apoptotic agents” (Bioorg Med Chem Lett, 2016):
Calls of active or inactive are those of the source. No cut-off for these calls is given here.

Columns and labels:
[1] = Anticancer activity against human HCT116 cells assessed as growth inhibition at 100 uM after 24 hrs by sulforhodamine B assay; assay type: functional; conditions: HCT-116, 24 h
A549 [2] = assay: Anticancer activity against human A549 cells assessed as growth inhibition at 100 uM after 24 hrs by sulforhodamine B assay; assay type: functional; conditions: A549, 24 h
[3] = Anticancer activity against human PC3 cells assessed as growth inhibition at 100 uM after 24 hrs by sulforhodamine B assay; assay type: functional; conditions: PC-3, 24 h
[4] = Anticancer activity against human HT1080 cells assessed as growth inhibition at 100 uM after 24 hrs by sulforhodamine B assay; assay type: functional; conditions: HT-1080, 24 h
HCT-116 [5] = assay: Induction of apoptosis in human HCT116 cells assessed as increase in apoptotic body formation after 48 hrs by DAPI staining based fluorescence microscopy; assay type: functional, cell-based
Method in brief: (§1)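 HCT-116 cells exposed to 1, 2.5 and 5 μM for 48 h, nuclei stained with DAPI and examined by fluorescence microscopy for chromatin condensation and apoptotic bodies; untreated and paclitaxel controls.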

T47D = assay: Anticancer activity against human T47D cells assessed as growth inhibition after 24 hrs by sulforhodamine B assay; assay type: functional, cell-based
Method in brief: (§2)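 SRB assay on human cancer cell lines over a range of concentrations; inhibitory values calculated from concentration–response data, mean ± SD of three experiments.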

[6] = Anticancer activity against human PC3 cells assessed as growth inhibition after 24 hrs by sulforhodamine B assay; assay type: functional, cell-based; conditions: PC-3, 24 h; method in brief: as §2
A549 [7] = assay: Anticancer activity against human A549 cells assessed as growth inhibition after 24 hrs by sulforhodamine B assay; assay type: functional, cell-based; conditions: A549, 24 h; method in brief: as §2
HCT-116 [8] = assay: Induction of apoptosis in human HCT116 cells assessed as PARP cleavage at 1 to 5 uM after 48 hrs by Western blot analysis; assay type: functional, cell-based
Method in brief: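 HCT-116 cells incubated 48 h at 1, 2.5 and 5 μM; intact and cleaved PARP-1 detected by western blot, β-actin loading control; paclitaxel positive control.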

HCT-116 [9] = assay: Anticancer activity against human HCT116 cells assessed as inhibition of colony formation at 1 to 5 uM after 48 hrs by clonogenic assay; assay type: functional, cell-based
Method in brief: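 HCT-116 cells treated at 1, 2.5 and 5 μM, then reseeded at suitable dilution (500 cells for untreated control) in six-well plates to form colonies over 1-3 weeks; survival fraction expressed relative to untreated control; paclitaxel positive control.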

HCT-116 [10] = assay: Induction of apoptosis in human HCT116 cells assessed as chromatin condensation after 48 hrs by DAPI staining based fluorescence microscopy; assay type: functional, cell-based; method in brief: as §1
[11] = Cytotoxicity against human FR2 cells assessed as growth inhibition after 24 hrs by sulforhodamine B assay; assay type: cell-based; conditions: FR2, 24 h
HCT-116 [12] = assay: Induction of ROS generation in human HCT116 cells after 48 hrs by 2',7'-dichlorofluorescien diacetate staining based fluorescence microscopy; assay type: functional, cell-based
Method in brief: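 HCT-116 cells exposed 48 h at 1 and 2.5 μM, loaded with DCFDA; DCF fluorescence measured by imaging and spectrofluorometry; H2O2 positive control.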

HCT-116 [13] = assay: Induction of apoptosis in human HCT116 cells assessed as loss of mitochondrial membrane potential after 48 hrs by rhodamine 123 staining based confocal microscopy; assay type: functional, cell-based
Method in brief: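 Rhodamine-123 staining of HCT-116 cells treated at 1, 2.5 and 5 μM; mitochondrial fluorescence intensity read by laser scanning confocal microscopy; paclitaxel (50 nM) positive control; mean ± SD.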

[14] = Anticancer activity against human HCT116 cells assessed as growth inhibition after 24 hrs by sulforhodamine B assay; assay type: functional, cell-based; conditions: HCT-116, 24 h; method in brief: as §2

Compound	inhibition at 100 µM [1]	inhibition at 100 µM (A549 [2])	inhibition at 100 µM [3]	inhibition at 100 µM [4]	further results
COC(=O)[C@@]1(C)C(=O)/C(=C/c2ccc(F)c(Br)c2)C[C@]2(C)[C@H]3CC=C4[C@@H]5[C@@H](C)[C@H](C)CC[C@]5(C)CC[C@@]4(C)[C@]3(C)CC[C@@H]12	27%	47%	40%	43%	
COC(=O)[C@@]1(C)C(=O)/C(=C/c2c(Cl)cccc2Cl)C[C@]2(C)[C@H]3CC=C4[C@@H]5[C@@H](C)[C@H](C)CC[C@]5(C)CC[C@@]4(C)[C@]3(C)CC[C@@H]12	57%	74%	24%	99%	
COC(=O)[C@@]1(C)C(=O)/C(=C/c2ccc([N+](=O)[O-])cc2)C[C@]2(C)[C@H]3CC=C4[C@@H]5[C@@H](C)[C@H](C)CC[C@]5(C)CC[C@@]4(C)[C@]3(C)CC[C@@H]12	30%	47%	52%	36%	
COC(=O)[C@@]1(C)C(=O)/C(=C/c2ccco2)C[C@]2(C)[C@H]3CC=C4[C@@H]5[C@@H](C)[C@H](C)CC[C@]5(C)CC[C@@]4(C)[C@]3(C)CC[C@@H]12	18%	48%	44%	16%	
COC(=O)[C@@]1(C)C(=O)/C(=C/c2ccccc2[N+](=O)[O-])C[C@]2(C)[C@H]3CC=C4[C@@H]5[C@@H](C)[C@H](C)CC[C@]5(C)CC[C@@]4(C)[C@]3(C)CC[C@@H]12	21%	42%	11%	100%	
COC(=O)[C@@]1(C)C(=O)/C(=C/c2cccc(Br)c2)C[C@]2(C)[C@H]3CC=C4[C@@H]5[C@@H](C)[C@H](C)CC[C@]5(C)CC[C@@]4(C)[C@]3(C)CC[C@@H]12	8%	14%	6%	15%	
COC(=O)[C@@]1(C)C(=O)/C(=C/c2ccc(OC(F)(F)F)cc2)C[C@]2(C)[C@H]3CC=C4[C@@H]5[C@@H](C)[C@H](C)CC[C@]5(C)CC[C@@]4(C)[C@]3(C)CC[C@@H]12	0%	14%	35%	78%	
COC(=O)[C@@]1(C)C(=O)CC[C@]2(C)[C@H]3CC=C4[C@@H]5[C@@H](C)[C@H](C)CC[C@]5(C)CC[C@@]4(C)[C@]3(C)CC[C@@H]12	58%	56%	44%	21%	
COC(=O)[C@@]1(C)C(=O)/C(=C/c2ccc(F)cc2F)C[C@]2(C)[C@H]3CC=C4[C@@H]5[C@@H](C)[C@H](C)CC[C@]5(C)CC[C@@]4(C)[C@]3(C)CC[C@@H]12	32%	33%	20%	0%	
COC(=O)[C@@]1(C)C(=O)/C(=C/c2ccncc2)C[C@]2(C)[C@H]3CC=C4[C@@H]5[C@@H](C)[C@H](C)CC[C@]5(C)CC[C@@]4(C)[C@]3(C)CC[C@@H]12	100%	99%	100%	95%	Activity (HCT-116 [5]): Dose-dependent effect; IC50 (T47D): 1260 nM; IC50 [6]: 1960 nM; IC50 (A549 [7]): 2130 nM; Activity (HCT-116 [8]): Active; inhibition (HCT-116 [9]): Dose-dependent effect; Activity (HCT-116 [10]): Dose-dependent effect; IC50 [11]: 21400 nM; Activity (HCT-116 [12]): Dose-dependent effect; Activity (HCT-116 [13]): Dose-dependent effect; IC50 [14]: 1840 nM
COC(=O)[C@@]1(C)C(=O)/C(=C/c2cccs2)C[C@]2(C)[C@H]3CC=C4[C@@H]5[C@@H](C)[C@H](C)CC[C@]5(C)CC[C@@]4(C)[C@]3(C)CC[C@@H]12	40%	42%	19%	37%	
